The values that follow come from ChEMBL document CHEMBL3632506, “Esters of some non-steroidal anti-inflammatory drugs with cinnamyl alcohol are potent lipoxygenase inhibitors with enhanced anti-inflammatory activity” (Bioorg Med Chem Lett, 2015).

The source made the active and inactive calls. The calls are words filed in the database; no cut-off is given here.

In data set [1] the test system is Rattus norvegicus. Briefly: Antiinflammatory activity in rat assessed as reduction of carrageenan-induced paw oedema at 0.15 mmol/kg, ip administered 5 mins before carrageenan challenge measured after 3.5 hrs. It counts as functional. An outline of the steps: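 Rat carrageenan-induced paw oedema; compounds given ip at 0.15 mmol/kg body weight. Result expressed as percent inhibition of oedema relative to controls; mean of 6–8 animals; significance by Student's t test.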

The nature of data set [2]: Antioxidant activity assessed as DPPH radical scavenging activity at 0.2 mM after 30 mins. It counts as physicochemical. The settings on record: 0.5 h, 200 µM. A general note: The DPPH test is a chemical assay of radical scavenging.
Data set [3] in a line: Inhibition of soybean lipoxygenase assessed as reduction in conversion of sodium linoleate to 13-hydroperoxylinoleic acid up to 7 mins. Also noted: species or system Glycine max.
The next data set has as its system Glycine max. Briefly: Competitive inhibition of soybean lipoxygenase 1 mM of sodium linoleate assessed as reduction of 13-hydroperoxylinoleic acid formation up to 7 mins. In a few lines:
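Soybean lipoxygenase run with linoleic acid at 1 mM, above the saturating substrate concentration, under the same conditions as the standard inhibition assay, to test for competitive inhibition.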

The next data set deals with Liver. The experiment in a line: Antioxidant activity in rat hepatic microsomal membrane assessed as inhibition of ferrous ascorbate-induced lipid peroxidation after 45 mins by spectrophotometric analysis. It is filed as functional, cell membranes.
The test system of data set [4] is Rattus norvegicus. The experiment in a line: Antiinflammatory activity in rat assessed as reduction of carrageenan-induced paw oedema at 0.30 mmol/kg, ip administered 5 mins before carrageenan challenge measured after 3.5 hrs. It is filed as functional.
The subject of data set [5] is Rattus norvegicus. Briefly: Antidyslipidemic activity in rat Triton-WR1339-induced hyperlipidemic model assessed as reduction of plasma total cholesterol level at 0.15 mmol/kg, ip after 24 hrs. It counts as functional. Also noted: scale not given: the % may be the effect or the level left. An outline of the steps:
(§1)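 Hyperlipidemia induced in rats by tyloxapol 200 mg/kg ip; compounds given ip at 150 μmol/kg. Serum total cholesterol, triglycerides and LDL-cholesterol compared with hyperlipidemic controls. Groups of six to eight rats; significance by Student's t test.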

Data set [6] relates to Rattus norvegicus. Briefly: Antidyslipidemic activity in rat Triton-WR1339-induced hyperlipidemic model assessed as reduction of plasma triglyceride level at 0.15 mmol/kg, ip after 24 hrs. It is filed as functional. The arrangement: scale not given: the % may be the effect or the level left. In a few lines:
as §1

The test system of data set [7] is Rattus norvegicus. The experiment in a line: Antidyslipidemic activity in rat Triton-WR1339-induced hyperlipidemic model assessed as reduction of plasma low density lipoprotein cholesterol level at 0.15 mmol/kg, ip after 24 hrs. It counts as functional. Also noted: scale not given: the % may be the effect or the level left. In a few lines:
as §1

Consider `CC(C)Cc1ccc(C(C)C(=O)O)cc1` (stereo unspecified) [IBUPROFEN], for which, in the data set on Rattus norvegicus [1], the inhibition in vivo – broadly, the change of the read-out against control, counted positive when it falls – at 150 µmol/kg is 36%.

For the molecule `O=C(Cc1c[nH]c2ccccc12)OC/C=C/c1ccccc1`, in data set [2], the Activity entry is recorded as “Not Active”. Moreover, the IC50 (usually the point on the concentration scale where inhibition reaches its midpoint) in [3] was determined as 116 µM. In addition, the inhibition in vivo at 150 µmol/kg in the data set on Rattus norvegicus [1] was found to be 33%. In addition, the inhibition entry in the data set on Glycine max and in the data set on Liver was “inactive” throughout.

Regarding `CC(C(=O)OC/C=C/c1ccccc1)c1cccc(C(=O)c2ccccc2)c1` (stereo unspecified), in data set [2], the Activity entry is recorded as “Not Active”. The IC50 in data set [3] worked out at 22.5 µM. Moreover, the inhibition in vivo at 150 µmol/kg in the data set with Rattus norvegicus [1] was 55%. Also, the inhibition result in the data set on Glycine max and in the data set with Liver was “inactive” throughout.

With `COc1ccc2cc([C@H](C)C(=O)O)ccc2c1` [NAPROXEN], the inhibition in vivo at 150 µmol/kg with Rattus norvegicus [1] is 11%.

For the molecule `CC(C)Cc1ccc(C(C)C(=O)OC/C=C/c2ccccc2)cc1` (stereo unspecified), the Activity entry in data set [2] is reported as “Not Active”; with Rattus norvegicus [5], 53.3%; in the data set with Rattus norvegicus [6], 77.5%; in the data set on Rattus norvegicus [7] it was 75%. In addition, the IC50 in data set [3] was determined as 6.7 µM. The inhibition in vivo at 150 µmol/kg in the data set with Rattus norvegicus [1] is 46%. The inhibition in vivo at 300 µmol/kg in the data set with Rattus norvegicus [4] came to 68%. In addition, the inhibition entry with Glycine max and in the data set on Liver was “inactive” in each case.

With `CC(Cc1ccc(O)c(O)c1)C(C)Cc1ccc(O)c(O)c1` (stereo unspecified) [NORDIHYDROGUAIARETIC ACID], in data set [3], the IC50 amounted to 1.3 µM.

`O=C(O)Cc1ccccc1Nc1c(Cl)cccc1Cl` [DICLOFENAC]: in the data set with Rattus norvegicus [1], the inhibition in vivo at 150 µmol/kg stood at 37%.

Regarding `Cc1cccc(Nc2ccccc2C(=O)O)c1C` [MEFENAMIC ACID], the inhibition in vivo at 150 µmol/kg in the data set with Rattus norvegicus [1] was found to be 44%.

As to `COc1ccc2c(c1)c(CC(=O)OC/C=C/c1ccccc1)c(C)n2C(=O)c1ccc(Cl)cc1`, the Activity entry in data set [2] is given as “Not Active”. Further, the IC50 in [3] amounted to 9 µM. Moreover, the inhibition in vivo at 150 µmol/kg with Rattus norvegicus [1] is 56%. The inhibition result with Glycine max and in the data set with Liver was “inactive” each time.

For the molecule `O=C(O)c1ccccc1Nc1cccc(C(F)(F)F)c1` [FLUFENAMIC ACID], the inhibition in vivo at 150 µmol/kg with Rattus norvegicus [1] was determined as 19%.

As to `Cc1c(Cl)cccc1Nc1ccccc1C(=O)O` [TOLFENAMIC ACID], the inhibition in vivo at 150 µmol/kg with Rattus norvegicus [1] turned out to be 24%.

Take `Cc1c(Cl)cccc1Nc1ccccc1C(=O)OC/C=C/c1ccccc1`: in [2], the Activity result is given as “Not Active”. Also, the IC50 in [3] was determined as 9.6 µM. In the data set on Rattus norvegicus [1], the inhibition in vivo at 150 µmol/kg was determined as 42%. The inhibition result with Glycine max and in the data set with Liver was “inactive” each time.

For `COc1ccc2cc([C@H](C)C(=O)OC/C=C/c3ccccc3)ccc2c1`, in data set [2], the Activity result is “Not Active”. The 50% inhibitory concentration (IC50) in data set [3] came out at 40.5 µM. Further, in the data set with Rattus norvegicus [1], the inhibition in vivo at 150 µmol/kg was 60%. Also, the inhibition entry in the data set with Glycine max and in the data set with Liver was “inactive” throughout.

On to `O=C(OC/C=C/c1ccccc1)c1ccccc1Nc1cccc(C(F)(F)F)c1`, for which the Activity result in [2] is on record as “Not Active”; in the data set on Rattus norvegicus [5] it was 48.4%; in the data set with Rattus norvegicus [6] it was 50.1%; with Rattus norvegicus [7], 65.1%. In [3], the IC50 turned out to be 9 µM. In addition, the inhibition in vivo at 150 µmol/kg in the data set on Rattus norvegicus [1] came out at 48%. Further, the inhibition entry in the data set on Glycine max and in the data set on Liver was “inactive” each time.

On to `Cc1cccc(Nc2ccccc2C(=O)OC/C=C/c2ccccc2)c1C`, for which the Activity entry in data set [2] is “Not Active”. The IC50 in [3] was found to be 38 µM. For the same molecule, the inhibition in vivo at 150 µmol/kg in the data set with Rattus norvegicus [1] worked out at 62%. The inhibition result in the data set on Glycine max and in the data set with Liver was “inactive” each time.

On to `OC/C=C/c1ccccc1` [CINNAMIC ALCOHOL], for which the IC50 in [3] was determined as 250 µM. For the same molecule, in the data set on Rattus norvegicus [1], the inhibition in vivo at 150 µmol/kg amounted to 13%.

Consider `O=C(Cc1ccccc1Nc1c(Cl)cccc1Cl)OC/C=C/c1ccccc1`, for which the Activity result in [2] is given as “Not Active”; with Rattus norvegicus [5], 78.4%; in the data set with Rattus norvegicus [6] it was 71.6%; in the data set on Rattus norvegicus [7], 76.8%. Moreover, the IC50 in data set [3] was found to be 78 µM. Moreover, in the data set on Rattus norvegicus [1], the inhibition in vivo at 150 µmol/kg was found to be 53%. The inhibition entry in the data set with Glycine max and in the data set with Liver was “inactive” throughout.

Regarding `O=C(CCCCC1CCSS1)OC/C=C/c1ccccc1` (stereo unspecified), the Activity entry in data set [2] is “Not Active”. Also, the half-inhibitory concentration (IC50) in data set [3] turned out to be 11.3 µM. Moreover, in the data set on Rattus norvegicus [1], the inhibition in vivo at 150 µmol/kg was 48%. For the same molecule, the inhibition in vivo at 300 µmol/kg in the data set with Rattus norvegicus [4] stood at 57%. In addition, the inhibition entry with Glycine max and in the data set on Liver was “inactive” in each case.

For `COc1ccc2c(c1)c(CC(=O)O)c(C)n2C(=O)c1ccc(Cl)cc1` [INDOMETHACIN], the inhibition in vivo at 150 µmol/kg in the data set on Rattus norvegicus [1] worked out at 42%.
